For assay [1], the system named is Pseudomonas aeruginosa. In words: Antibacterial activity against Pseudomonas aeruginosa COR6 expressing MexC-MexD-OprJ gene by broth microdilution method. Format: functional. Summed up: (§1)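 Standard broth microdilution in cation-adjusted Mueller-Hinton broth (25 mg Ca2+ and 12.5 mg Mg2+ per liter), inoculum 4×10^5 CFU/ml, against P. aeruginosa PAO1 or its laboratory mutants with defined resistance mechanisms. MIC was the lowest concentration completely inhibiting […] growth in wells. Determinations were done in duplicate.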
Background: Broth dilution looks for growth in wells or tubes with falling amounts of substance.

Assay [2] has as its system Pseudomonas aeruginosa. In words: Antibacterial activity against Pseudomonas aeruginosa N092 expressing MexE-MexF-OprN gene and OprD mutant gene and harboring nfxC mutant gene by broth microdilution method.
In assay [3] the test system is Pseudomonas aeruginosa. In words: Antibacterial activity against Pseudomonas aeruginosa N091 by broth microdilution method. Format: functional. Summed up:
as §1

Assay [4] deals with Pseudomonas aeruginosa. Put plainly: Antibacterial activity against Pseudomonas aeruginosa PAO1 by broth microdilution method. Format: functional. In short, it runs like this: as §1
For assay [5], the system named is Pseudomonas aeruginosa. Put plainly: Antibacterial activity against beta-lactamase-overproducing Pseudomonas aeruginosa N043 by broth microdilution method. It is filed as functional. Summed up: as §1
Assay [6] concerns Pseudomonas aeruginosa. Put plainly: Antibacterial activity against beta-lactamase-overproducing and OprD-deficient Pseudomonas aeruginosa N044 by broth microdilution method. Format: functional. In short, it runs like this: as §1
Assay [7] relates to Pseudomonas aeruginosa. Put plainly: Antibacterial activity against OprD-deficient Pseudomonas aeruginosa MR08 by broth microdilution method. Format: functional. Summed up:
as §1

Assay [8] has as its system Staphylococcus aureus. Put plainly: Antibacterial activity against methicillin-resistant Staphylococcus aureus 123-1 expressing PBP 2a by broth microdilution method. Format: functional. Summed up: (§2)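 Standard broth microdilution in cation-adjusted Mueller-Hinton broth (25 mg Ca2+ and 12.5 mg Mg2+ per liter), inoculum 4×10^5 CFU/ml. Isolates were 60 German MRSA clinical strains, and penicillinase-plasmid-cured MRSA 123-1 and 12386-1. QC strain was S. aureus ATCC 29213.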

Assay [9] concerns the target T1, MecA (Staphylococcus aureus, UniProt Q7DHH4).
T1 sequence (Q7DHH4 whole entry): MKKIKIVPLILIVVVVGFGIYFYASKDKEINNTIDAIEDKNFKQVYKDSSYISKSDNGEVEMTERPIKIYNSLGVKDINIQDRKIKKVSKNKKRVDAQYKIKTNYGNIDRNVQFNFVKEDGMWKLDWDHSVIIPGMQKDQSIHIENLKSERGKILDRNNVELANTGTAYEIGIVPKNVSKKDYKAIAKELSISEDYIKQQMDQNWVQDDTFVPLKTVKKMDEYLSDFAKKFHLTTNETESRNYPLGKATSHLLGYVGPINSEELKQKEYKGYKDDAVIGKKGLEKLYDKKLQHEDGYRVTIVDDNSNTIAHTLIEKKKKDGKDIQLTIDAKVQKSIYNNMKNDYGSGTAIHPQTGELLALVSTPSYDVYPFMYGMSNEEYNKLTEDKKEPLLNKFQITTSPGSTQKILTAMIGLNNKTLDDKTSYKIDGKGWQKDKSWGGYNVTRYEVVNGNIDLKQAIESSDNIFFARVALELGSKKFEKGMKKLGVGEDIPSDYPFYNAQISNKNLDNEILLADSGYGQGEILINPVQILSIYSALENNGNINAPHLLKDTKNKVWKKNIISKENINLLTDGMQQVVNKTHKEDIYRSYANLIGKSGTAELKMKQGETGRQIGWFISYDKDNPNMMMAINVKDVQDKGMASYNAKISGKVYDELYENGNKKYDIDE
Put plainly: Binding affinity to PBP2a in methicillin-resistant Staphylococcus aureus 12386-1 by [14C]benzylpenicillin labelled competitive assay. In short, it runs like this:
(§3)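 Competition against [14C]benzylpenicillin. Membranes came from penicillinase-plasmid-cured MRSA lysed with lysostaphin (100 μg/ml), DNase (1 μg/ml) and sonication in 50 mM sodium phosphate, 10 mM MgCl2, pH 7.0. They were collected at 5,000 × g for 10 min, then 100,000 × g for 60 min, at final 8 mg/ml protein. Compound was added for 30 min, then label for 30 min, at 37°C. IC50 for 50% label-binding inhibition to PBP 2a was read by imaging analyzer.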

In assay [10] the test system is Pseudomonas aeruginosa. In words: Ratio of MIC for Pseudomonas aeruginosa N045 to MIC for Pseudomonas aeruginosa PAO1. Format: functional. In short, it runs like this:
(§4)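 MICs were measured for PAO1-derived resistance mutants and the parent PAO1 by broth microdilution in cation-adjusted Mueller-Hinton broth (25 mg/liter Ca2+, 12.5 mg/liter Mg2+), inoculum 4×10^5 CFU/ml, in duplicate. MIC was the lowest concentration with complete growth inhibition. The ratio is the mutant MIC divided by the PAO1 MIC.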

Assay [11] deals with Pseudomonas aeruginosa. In words: Ratio of MIC for Pseudomonas aeruginosa N044 to MIC for Pseudomonas aeruginosa PAO1. It is filed as functional. Summed up:
as §4

In assay [12] the test system is Pseudomonas aeruginosa. In words: Ratio of MIC for Pseudomonas aeruginosa N043 to MIC for Pseudomonas aeruginosa PAO1. Format: functional. In short, it runs like this:
as §4

For assay [13], the system named is Pseudomonas aeruginosa. Put plainly: Ratio of MIC for Pseudomonas aeruginosa N092 to MIC for Pseudomonas aeruginosa PAO1. Format: functional. In short, it runs like this: as §4
In assay [14] the test system is Staphylococcus aureus. Put plainly: Antibacterial activity against methicillin-resistant Staphylococcus aureus 12386-1 expressing PBP 2a by broth microdilution method. It is filed as functional. In short, it runs like this:
as §2

Assay [15] has as its system Pseudomonas aeruginosa. In words: Antibacterial activity against Pseudomonas aeruginosa clinical isolates by broth microdilution method. Format: functional. Summed up: (§5)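 Broth microdilution in cation-adjusted Mueller-Hinton broth (25 mg Ca2+ and 12.5 mg Mg2+ per liter), inoculum 4×10^5 CFU/ml. MIC was the lowest concentration completely inhibiting visible growth in wells. European clinical isolates were tested with S. aureus ATCC 29213 and P. aeruginosa ATCC 27853 as quality controls. PAO1-derived mutants were run in duplicate.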

The test system of assay [16] is Pseudomonas aeruginosa. In words: Antibacterial activity against meropenem-resistant Pseudomonas aeruginosa clinical isolates by broth microdilution method. It is filed as functional. In short, it runs like this: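 Standard broth microdilution in cation-adjusted Mueller-Hinton broth (25 mg Ca2+ and 12.5 mg Mg2+ per liter), inoculum 4×10^5 CFU/ml. MIC is the lowest concentration completely inhibiting […] growth in wells. […] P. aeruginosa ATCC 27853 serves as QC strain.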

In assay [17] the target is T1, MecA. In words: Binding affinity to PBP2a in methicillin-resistant Staphylococcus aureus 123-1 by [14C]benzylpenicillin labelled competitive assay. Summed up:
as §3

Assay [18] has as its system Pseudomonas aeruginosa. Put plainly: Antibacterial activity against MexA-MexB-OprM-overproducing Pseudomonas aeruginosa OCR1 by broth microdilution method. Format: functional. In short, it runs like this:
as §1

Assay [19] relates to Pseudomonas aeruginosa. In words: Ratio of MIC for Pseudomonas aeruginosa N041 to MIC for Pseudomonas aeruginosa PAO1. It is filed as functional. Summed up:
as §4

Assay [20] concerns Pseudomonas aeruginosa. In words: Ratio of MIC for Pseudomonas aeruginosa MR08 to MIC for Pseudomonas aeruginosa PAO1. It is filed as functional. Summed up: as §4
The subject of assay [21] is Pseudomonas aeruginosa. Put plainly: Ratio of MIC for Pseudomonas aeruginosa COR6 to MIC for Pseudomonas aeruginosa PAO1. It is filed as functional. In short, it runs like this: as §4
For assay [22], the system named is Pseudomonas aeruginosa. Put plainly: Antibacterial activity against beta-lactamase and MexA-MexB-OprM-overproducing Pseudomonas aeruginosa N045 by broth microdilution method. It is filed as functional. In short, it runs like this:
as §5

The test system of assay [23] is Pseudomonas aeruginosa. In words: Antibacterial activity against MexA-MexB-OprM-overproducing and OprD-deficient Pseudomonas aeruginosa N041 by broth microdilution method. It is filed as functional. In short, it runs like this: as §1
For assay [24], the system named is Pseudomonas aeruginosa. Put plainly: Ratio of MIC for Pseudomonas aeruginosa OCR1 to MIC for Pseudomonas aeruginosa PAO1. It is filed as functional. In short, it runs like this:
as §4

Assay [25] has as its system Staphylococcus aureus. In words: Antibacterial activity against methicillin-resistant Staphylococcus aureus by broth microdilution method. Format: functional. In short, it runs like this:
as §2

In brackets after ≈: the same amount, converted by molar mass.

As for `C[C@H]1COc2c(N3CCN(C)CC3)c(F)cc3c(=O)c(C(=O)O)cn1c23.C[C@H]1COc2c(N3CCN(C)CC3)c(F)cc3c(=O)c(C(=O)O)cn1c23.O` [LEVOFLOXACIN], the MIC (commonly the lowest concentration that inhibits growth of the organism) in the assay on Pseudomonas aeruginosa [1] was determined as 8 µg/mL; in the assay on Pseudomonas aeruginosa [2] it was 8 µg/mL; in the assay on Pseudomonas aeruginosa [3] it was 0.5 µg/mL; against Pseudomonas aeruginosa [4] it was 0.5 µg/mL; with Pseudomonas aeruginosa [5], 0.25 µg/mL; against Pseudomonas aeruginosa [6], 0.25 µg/mL. In addition, in the assay on Pseudomonas aeruginosa [7], the MIC turned out to be 0.5 µg/mL.
For `C[C@@H](O)[C@H]1C(=O)N2C(C(=O)O)=C(S[C@@H]3CN[C@H](C(=O)N(C)C)C3)[C@H](C)[C@H]12` [MEROPENEM], the MIC was 0.5 µg/mL (≈ 1.3 µM) with Pseudomonas aeruginosa [1]; 32 µg/mL (≈ 83.4 µM) in the assay on Staphylococcus aureus [8]; 1 µg/mL (≈ 2.61 µM) with Pseudomonas aeruginosa [2]; 16 µg/mL (≈ 41.7 µM) in the assay on Staphylococcus aureus [14]; at least 16 µg/mL in the assay on Pseudomonas aeruginosa [16]; 0.5 µg/mL (≈ 1.3 µM) in the assay on Pseudomonas aeruginosa [3]. Further, the MIC against Pseudomonas aeruginosa [18] is 2 µg/mL (≈ 5.22 µM); in the assay on Pseudomonas aeruginosa [4], 0.5 µg/mL (≈ 1.3 µM); with Pseudomonas aeruginosa [22], 2 µg/mL (≈ 5.22 µM); in the assay with Pseudomonas aeruginosa [5] it was 1 µg/mL (≈ 2.61 µM); with Pseudomonas aeruginosa [23], 16 µg/mL (≈ 41.7 µM); against Pseudomonas aeruginosa [6], 16 µg/mL (≈ 41.7 µM). The minimum inhibitory concentration (MIC) in the assay with Pseudomonas aeruginosa [7] is 4 µg/mL (≈ 10.4 µM). Further, the IC50 – broadly, the point on the concentration scale where inhibition reaches its midpoint – at MecA [9] is 138 µM; at MecA [17], 339 µM. Also, the Ratio turned out to be 4 with Pseudomonas aeruginosa [10]; 32 with Pseudomonas aeruginosa [11]; 2 with Pseudomonas aeruginosa [12]; 2 with Pseudomonas aeruginosa [13]; 32 in the assay on Pseudomonas aeruginosa [19]; 8 with Pseudomonas aeruginosa [20]. Further, the Ratio in the assay on Pseudomonas aeruginosa [21] is 1; in the assay with Pseudomonas aeruginosa [24] it was 4. Further, the figures for the MIC50 against Pseudomonas aeruginosa [15] and in the assay on Staphylococcus aureus [25] were 1 µg/mL (≈ 2.61 µM) and 8 µg/mL (≈ 20.9 µM), respectively. Also, the MIC90 – broadly, an inhibitory concentration at the 90% level, which refers to growth in some studies and to a panel of isolates in others – in the assay with Pseudomonas aeruginosa [15] is 16 µg/mL (≈ 41.7 µM); against Staphylococcus aureus [25], 32 µg/mL (≈ 83.4 µM).
For `C[C@@H](O)[C@H]1C(=O)N2C(C(=O)O)=C(S[C@H]3C[C@@H](C(=O)N4CC[C@H](NC(=O)CNC(=N)N)C4)N(C)C3)[C@H](C)[C@H]12` [TOMOPENEM], the MIC with Pseudomonas aeruginosa [1] stood at 0.25 µg/mL (≈ 0.465 µM); against Staphylococcus aureus [8], 8 µg/mL (≈ 14.9 µM); against Pseudomonas aeruginosa [2], 0.5 µg/mL (≈ 0.93 µM); in the assay with Staphylococcus aureus [14], 8 µg/mL (≈ 14.9 µM); in the assay with Pseudomonas aeruginosa [3], 0.25 µg/mL (≈ 0.465 µM); against Pseudomonas aeruginosa [18], 0.5 µg/mL (≈ 0.93 µM). The MIC amounted to 0.25 µg/mL (≈ 0.465 µM) in the assay with Pseudomonas aeruginosa [4]; 1 µg/mL (≈ 1.86 µM) with Pseudomonas aeruginosa [22]; 0.5 µg/mL (≈ 0.93 µM) with Pseudomonas aeruginosa [5]; 2 µg/mL (≈ 3.72 µM) in the assay with Pseudomonas aeruginosa [23]; 8 µg/mL (≈ 14.9 µM) with Pseudomonas aeruginosa [6]; 1 µg/mL (≈ 1.86 µM) against Pseudomonas aeruginosa [7]. The IC50 at MecA [9] was 5.39 µM; at MecA [17], 9.86 µM. Further, the Ratio in the assay with Pseudomonas aeruginosa [10] is 4; with Pseudomonas aeruginosa [11], 32; with Pseudomonas aeruginosa [12], 2; in the assay with Pseudomonas aeruginosa [13], 2; in the assay on Pseudomonas aeruginosa [19] it was 8; in the assay with Pseudomonas aeruginosa [20], 4. In addition, the Ratio in the assay with Pseudomonas aeruginosa [21] was determined as 1; with Pseudomonas aeruginosa [24] it was 2. Besides, the MIC50 (usually an inhibitory concentration at the 50% level, which refers to growth in some studies and to a panel of isolates in others) with Pseudomonas aeruginosa [15] worked out at 0.5 µg/mL (≈ 0.93 µM); against Staphylococcus aureus [25], 4 µg/mL (≈ 7.44 µM). Besides, the MIC90 came to 4 µg/mL (≈ 7.44 µM) in the assay on Pseudomonas aeruginosa [15] and 8 µg/mL (≈ 14.9 µM) in the assay with Staphylococcus aureus [25].

The record behind these values is ChEMBL document CHEMBL1275475, “Potent in vitro activity of tomopenem (CS-023) against methicillin-resistant Staphylococcus aureus and Pseudomonas aeruginosa” (Antimicrob Agents Chemother, 2008).
